What was measured:
[1] = Tmax in CAnN.Cg-Foxnlnu/CrlCrlj mouse plasma at 25 mg/kg, po single dose measured up to 24 hrs by liquid chromatography tandem mass spectrometry; type: ADME, organism-based
[2] = biological target: T1, Tyrosine-protein kinase Mer (Mus musculus, UniProt Q60805); assay: Inhibition of Mer in mouse BaF3 cells; type: cell-based
T1 sequence (Q60805 whole entry): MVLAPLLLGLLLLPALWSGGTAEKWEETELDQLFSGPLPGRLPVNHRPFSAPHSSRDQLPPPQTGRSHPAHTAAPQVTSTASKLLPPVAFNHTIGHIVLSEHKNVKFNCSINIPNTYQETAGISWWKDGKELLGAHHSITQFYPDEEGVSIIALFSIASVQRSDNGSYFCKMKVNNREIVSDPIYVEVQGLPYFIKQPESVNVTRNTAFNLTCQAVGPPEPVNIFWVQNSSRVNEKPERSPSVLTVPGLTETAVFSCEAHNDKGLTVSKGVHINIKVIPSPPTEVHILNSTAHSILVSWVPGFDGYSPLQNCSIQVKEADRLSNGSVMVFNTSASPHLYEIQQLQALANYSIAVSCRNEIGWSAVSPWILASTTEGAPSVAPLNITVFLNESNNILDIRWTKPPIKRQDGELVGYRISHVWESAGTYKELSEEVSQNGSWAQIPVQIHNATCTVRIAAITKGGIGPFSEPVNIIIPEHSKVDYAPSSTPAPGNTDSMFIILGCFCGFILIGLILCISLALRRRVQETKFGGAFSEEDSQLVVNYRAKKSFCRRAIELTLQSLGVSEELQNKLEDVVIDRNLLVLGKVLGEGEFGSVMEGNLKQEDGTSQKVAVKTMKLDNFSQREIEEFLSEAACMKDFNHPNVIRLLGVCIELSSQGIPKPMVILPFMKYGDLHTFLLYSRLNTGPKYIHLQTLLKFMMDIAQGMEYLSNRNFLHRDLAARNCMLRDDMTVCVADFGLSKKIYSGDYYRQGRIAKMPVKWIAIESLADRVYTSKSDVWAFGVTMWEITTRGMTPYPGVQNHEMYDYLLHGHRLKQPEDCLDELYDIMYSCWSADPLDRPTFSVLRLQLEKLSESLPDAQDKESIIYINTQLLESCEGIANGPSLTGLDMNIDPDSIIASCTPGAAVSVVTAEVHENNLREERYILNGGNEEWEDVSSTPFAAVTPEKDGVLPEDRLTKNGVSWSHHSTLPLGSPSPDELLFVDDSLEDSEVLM

[3] = biological target: T2, Tyrosine-protein kinase receptor UFO (Mus musculus, UniProt Q00993); assay: Inhibition of Axl in mouse BaF3 cells; type: cell-based
T2 sequence (Q00993 whole entry): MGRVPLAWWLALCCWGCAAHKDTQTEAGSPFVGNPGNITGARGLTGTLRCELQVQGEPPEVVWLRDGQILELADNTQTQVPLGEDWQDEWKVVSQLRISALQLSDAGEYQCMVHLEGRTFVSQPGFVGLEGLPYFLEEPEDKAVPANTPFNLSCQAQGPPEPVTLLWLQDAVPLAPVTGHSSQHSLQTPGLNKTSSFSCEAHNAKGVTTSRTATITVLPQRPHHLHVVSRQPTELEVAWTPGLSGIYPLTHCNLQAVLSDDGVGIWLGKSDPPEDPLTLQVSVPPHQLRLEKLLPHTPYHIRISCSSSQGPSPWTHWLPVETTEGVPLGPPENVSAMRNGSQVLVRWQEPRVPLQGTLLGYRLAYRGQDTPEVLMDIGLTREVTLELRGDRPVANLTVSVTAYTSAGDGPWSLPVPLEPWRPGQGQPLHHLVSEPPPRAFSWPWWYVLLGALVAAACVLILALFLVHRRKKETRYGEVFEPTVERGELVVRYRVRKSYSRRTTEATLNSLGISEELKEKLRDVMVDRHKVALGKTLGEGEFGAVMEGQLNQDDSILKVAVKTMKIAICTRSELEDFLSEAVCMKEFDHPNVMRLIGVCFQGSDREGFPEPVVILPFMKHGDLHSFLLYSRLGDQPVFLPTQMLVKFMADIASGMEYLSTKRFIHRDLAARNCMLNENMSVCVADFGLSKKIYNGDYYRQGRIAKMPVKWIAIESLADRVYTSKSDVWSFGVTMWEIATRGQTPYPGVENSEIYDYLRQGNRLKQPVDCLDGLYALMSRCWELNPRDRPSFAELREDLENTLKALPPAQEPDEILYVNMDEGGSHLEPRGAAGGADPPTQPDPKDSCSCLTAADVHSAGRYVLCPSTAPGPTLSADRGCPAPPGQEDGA

[4] = Cmax in CAnN.Cg-Foxnlnu/CrlCrlj mouse plasma at 50 mg/kg, po single dose measured up to 24 hrs by liquid chromatography tandem mass spectrometry; type: ADME, organism-based; design: route oral, dose 50 mg/kg, time <=24
CYP1A2 = biological target: T3, CYP1A2 (Homo sapiens, UniProt P05177); assay: Time dependent inhibition of CYP1A2 in human liver microsomes assessed as enzyme remaining activity using cocktail of probe CYP as substrate at 50 uM; type: ADME; details: probe cocktail of CYP probe substrates, read-out: Activity
T3 sequence (P05177 whole entry): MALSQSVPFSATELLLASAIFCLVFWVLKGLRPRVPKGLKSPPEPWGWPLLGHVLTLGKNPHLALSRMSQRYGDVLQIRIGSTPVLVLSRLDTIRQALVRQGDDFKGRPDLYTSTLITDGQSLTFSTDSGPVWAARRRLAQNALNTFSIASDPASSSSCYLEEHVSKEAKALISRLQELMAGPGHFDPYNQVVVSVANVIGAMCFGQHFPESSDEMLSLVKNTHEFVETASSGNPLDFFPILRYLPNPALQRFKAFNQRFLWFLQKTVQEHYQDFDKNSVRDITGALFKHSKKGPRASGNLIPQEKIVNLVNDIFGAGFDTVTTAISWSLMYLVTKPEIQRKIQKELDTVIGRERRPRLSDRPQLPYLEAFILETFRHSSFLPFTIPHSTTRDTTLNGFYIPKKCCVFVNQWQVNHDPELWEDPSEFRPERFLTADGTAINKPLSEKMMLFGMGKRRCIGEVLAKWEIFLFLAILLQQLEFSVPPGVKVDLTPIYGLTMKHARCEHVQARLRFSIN
Procedure, shortened: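 Time-dependent CYP inhibition in human liver microsomes, with test compound at 50 µM and a cocktail of probe CYP substrates.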

Compound: Cc1ccc(-n2c(=O)c(C(=O)Nc3ccc(Oc4ncnc5c4CCN(CC4CCN(C)CC4)C5)c(F)c3)cn(C3CCCC3)c2=O)nc1
- Tmax [1]: 2 h
- IC50 [2]: 180 nM
- IC50 [3]: 28 nM
- Cmax [4]: 5290 ng/mL
- activity at 50 µM (CYP1A2): 82%

Reference: ChEMBL document CHEMBL4823291, “Discovery of 5,6,7,8-tetrahydropyrido[3,4-d]pyrimidine derivatives as novel selective Axl inhibitors” (Bioorg Med Chem Lett, 2021)
